These results are taken from ChEMBL document CHEMBL4138127, “Synthesis and evaluation of new pyridyl/pyrazinyl thiourea derivatives: Neuroprotection against amyloid-β-induced toxicity” (Eur J Med Chem, 2017).

The species entered for series [1] is Mus musculus. In words: Inhibition of amyloid beta (1 to 42)-induced mPTP opening in mouse HT22 cells assessed as reduction in mitochondrial membrane potential loss by measuring green to red fluorescence ratio at 5 uM preincubated for 10 mins followed by amyloid beta (1 to 42) addition measured every 1 hr for 3 hrs by JC1 staining based fluorescence assay relative to control. The format is cell-based. In short, it runs like this:
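HT-22 cells were seeded at 30,000 per well the day before and loaded with JC-1 (7.5 µM final) in phenol red-free Opti-MEM for 1 h 15 min at 37 °C, then PBS-washed. Compound solution (5 µM in Opti-MEM) was added for 10 min at 37 °C, followed by Aβ1-42 solution (5 µM). Red (ex/em 530/580) and green (485/530) fluorescence were read hourly for 3 h. Green/red ratio change was normalized to vehicle control as 100%.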

For a further series, the system named is ATP synthase. As to the kind of experiment: Inhibition of ATP synthase in mouse HT22 cells assessed as ATP production at 5 uM after 7 hrs by luciferase based assay relative to control. The format is cell-based. Details: scale not given: the % may be the effect or the level left. Particulars: read-out: Activity. The procedure, abridged: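 HT-22 cells were seeded at 10,000 per well one day before, then given 5 µM compound for 7 h at 37 °C. After PBS washes, cells were lysed in 1% Triton X-100 in TBST. Protein was measured by BCA, and equal lysate amounts were assayed for ATP with a luciferase-based kit. Vehicle control was subtracted and percent inhibition was calculated relative to vehicle control ATP.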

The nature of series [2]: Cytotoxicity against mouse HT22 cells assessed as cell viability at 5 uM after 24 hrs by MTT assay relative to control. Conditions: read-out: Activity. The format is cell-based, HT-22. In short, it runs like this: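 HT-22 mouse hippocampal cells were grown in DMEM with 10% FBS and penicillin/streptomycin at 37 °C under 5% CO2, seeded at 5000 per well and exposed to 5 µM compound for 24 h at 37 °C. MTT was added for 2 h, then formazan was dissolved in 10% Triton X-100/isopropanol/0.1 M HCl for 1 h at room temperature. A570 was read and vehicle control OD subtracted to give viability.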
A general note: Tetrazolium dyes change colour on reduction, which living cells bring about.

The species named for series [3] is Mus musculus. As to the kind of experiment: Inhibition of mPTP opening in mouse HT22 cells assessed as protection against amyloid beta (1 to 42)-induced toxicity by measuring cell viability at 5 uM preincubated for 10 mins followed by amyloid beta (1 to 42) addition measured after 24 hrs by MTT assay (reference value: 50 to 70%). The format is cell-based. In short, it runs like this: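 HT-22 cells were seeded at 5000 per well the day before. Compound was added as a 10 µM solution for 10 min at 37 °C, then an equal volume of 10 µM Aβ1-42 was added, and cells were incubated 24 h at 37 °C. The table footnote states 5 µM of each. Viability was read by MTT (2 h, acidic Triton/isopropanol solubilization, A570). Protection was scaled to vehicle + Aβ as 0% and vehicle alone as 100%.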

On to `Cc1ccc(NC(=S)Nc2ncccc2OCc2ccccc2Cl)cc1`, for which the Ratio in the series listed under Mus musculus [1] was 13%. The activity at 7 h, 5 µM in the series with ATP synthase turned out to be 102%. In addition, the viability at 24 h, 5 µM in series [2] was determined as 93.5%. Moreover, the Activity in the series listed under Mus musculus [3] is 6.6%.

On to `S=C(Nc1cccc(Cl)c1)Nc1nccnc1OCc1ccccc1Cl`, for which, in the series filed under Mus musculus [1], the Ratio turned out to be 30.8%. In the series on ATP synthase, the activity at 7 h, 5 µM came out at 98%. Besides, the viability at 24 h, 5 µM in series [2] was 114%. Also, the Activity in the series listed under Mus musculus [3] came out at 29.6%.

As to `S=C(Nc1cccc(Cl)c1)Nc1ncccc1OCc1ccccc1Cl`, the Ratio in the series filed under Mus musculus [1] stood at 14.2%. For the same molecule, in the series on ATP synthase, the activity at 7 h, 5 µM was found to be 103%. For the same molecule, the viability at 24 h, 5 µM in series [2] was determined as 116%. For the same molecule, the Activity in the series filed under Mus musculus [3] is 22.7%.

Turning to `Cc1ccc(NC(=S)Nc2ncccc2OCc2ccccc2)cc1`, the Ratio in the series filed under Mus musculus [1] was determined as 23.3%. In addition, the activity at 7 h, 5 µM with ATP synthase was determined as 66%.

With `CC(C)(C)NC(=S)Nc1ncccc1OCc1cccc(Cl)c1`, the Ratio in the series filed under Mus musculus [1] was found to be 112%.

With `CCNC(=S)Nc1ncccc1OCc1ccccc1Cl`, in the series listed under Mus musculus [1], the Ratio was found to be 94.1%.

Take `CC(C)NC(=S)Nc1nccnc1OCc1ccccc1Cl`: in the series filed under Mus musculus [1], the Ratio turned out to be 56.3%.

Turning to `CC(C)(C)NC(=S)Nc1nccnc1OCc1cccc(F)c1`, the Ratio in the series filed under Mus musculus [1] is 28.1%. Besides, the activity at 7 h, 5 µM in the series on ATP synthase amounted to 99.7%. In series [2], the viability at 24 h, 5 µM came to 101%. The Activity in the series listed under Mus musculus [3] came to 13.2%.

Turning to `NC(=O)CN1CCCC1=O` [PIRACETAM], the activity at 7 h, 5 µM in the series with ATP synthase amounted to 88%. For the same molecule, the Activity in the series filed under Mus musculus [3] is 29%.

As to `S=C(Nc1ncccc1OCc1ccccc1)Nc1cccc2ccccc12`, in the series filed under Mus musculus [1], the Ratio stood at 17.1%. In the series with ATP synthase, the activity at 7 h, 5 µM is 65%.

Take `CC(C)NC(=S)Nc1ncccc1OCc1ccccc1`: the Ratio in the series listed under Mus musculus [1] came out at 45.2%.

On to `S=C(NCc1ccccc1)Nc1ncccc1OCc1ccccc1`, for which the Ratio in the series listed under Mus musculus [1] was found to be 75.3%.

On to `Cc1ccc(NC(=S)Nc2ncccc2OCc2cccc(Cl)c2)cc1`, for which, in the series filed under Mus musculus [1], the Ratio worked out at 26%. The activity at 7 h, 5 µM with ATP synthase is 94.5%. Besides, the viability at 24 h, 5 µM in series [2] was determined as 96.2%. In the series listed under Mus musculus [3], the Activity was found to be 22.8%.

Take `S=C(Nc1ncccc1OCc1cccc(Cl)c1)Nc1cccc2ccccc12`: the Ratio in the series filed under Mus musculus [1] amounted to 26%. In addition, the activity at 7 h, 5 µM with ATP synthase was found to be 107%. The viability at 24 h, 5 µM in series [2] turned out to be 123%. Moreover, in the series listed under Mus musculus [3], the Activity is 18.6%.

Consider `S=C(Nc1ncccc1OCc1ccccc1Cl)Nc1cccc2ccccc12`, for which the Ratio in the series listed under Mus musculus [1] was 17.5%. In addition, in the series on ATP synthase, the activity at 7 h, 5 µM was found to be 100%. Also, the viability at 24 h, 5 µM in series [2] was found to be 89.3%. Further, the Activity in the series listed under Mus musculus [3] worked out at 9.5%.

As to `Fc1cccc(COc2cccnc2NC(=S)Nc2cccc3ccccc23)c1`, the Ratio in the series filed under Mus musculus [1] came out at 16.7%. Moreover, the activity at 7 h, 5 µM in the series with ATP synthase turned out to be 100%. The viability at 24 h, 5 µM in series [2] stood at 102%. The Activity in the series listed under Mus musculus [3] came to 48.2%.

`S=C(NCc1ccccc1)Nc1nccnc1OCc1ccccc1Cl`: the Ratio in the series filed under Mus musculus [1] came to 5.3%. In the series with ATP synthase, the activity at 7 h, 5 µM worked out at 85.1%. Also, in series [2], the viability at 24 h, 5 µM came out at 105%. For the same molecule, the Activity in the series listed under Mus musculus [3] was 3.8%.

As to `S=C(Nc1cccc(Cl)c1)Nc1ncccc1OCc1cccc(Cl)c1`, in the series listed under Mus musculus [1], the Ratio came out at 38%. The activity at 7 h, 5 µM with ATP synthase came to 104%. Besides, the viability at 24 h, 5 µM in series [2] was 98.3%. In addition, the Activity in the series listed under Mus musculus [3] was determined as 51.8%.

`CC(C)(C)NC(=S)Nc1ncccc1OCc1cccc(F)c1`: the Ratio in the series filed under Mus musculus [1] was determined as 123%.

As to `CC(C)NC(=S)Nc1ncccc1OCc1ccccc1Cl`, the Ratio in the series filed under Mus musculus [1] was determined as 31.7%. In addition, the activity at 7 h, 5 µM in the series on ATP synthase amounted to 93.7%. The viability at 24 h, 5 µM in series [2] turned out to be 99.3%. The Activity in the series filed under Mus musculus [3] is -6.7%.

`CC(C)NC(=S)Nc1ncccc1OCc1cccc(F)c1`: the Ratio in the series listed under Mus musculus [1] came out at 86%.

As for `CCNC(=S)Nc1ncccc1OCc1ccccc1`, the Ratio in the series filed under Mus musculus [1] was found to be 66.8%.

On to `Cc1ccc(NC(=S)Nc2nccnc2OCc2cccc(F)c2)cc1`, for which the Ratio in the series listed under Mus musculus [1] turned out to be 4.6%. Moreover, in the series with ATP synthase, the activity at 7 h, 5 µM worked out at 102%. For the same molecule, in series [2], the viability at 24 h, 5 µM amounted to 96.4%. Besides, in the series filed under Mus musculus [3], the Activity is 69.3%.

For `S=C(Nc1cccc(Cl)c1)Nc1ncccc1OCc1ccccc1`, the Ratio in the series filed under Mus musculus [1] is 25.3%. Besides, the activity at 7 h, 5 µM with ATP synthase stood at 68%.

As to `CCNC(=S)Nc1ncccc1OCc1cccc(F)c1`, the Ratio in the series listed under Mus musculus [1] was found to be 88.7%.

As to `CC(C)NC(=S)Nc1nccnc1OCc1cccc(F)c1`, the Ratio in the series filed under Mus musculus [1] was 43.1%.

Consider `CC(C)(C)NC(=S)Nc1ncccc1OCc1ccccc1`, for which the Ratio in the series listed under Mus musculus [1] is 91%.
